{
  "source": "ChEMBL document CHEMBL4219218",
  "about": "“P3-P4 ureas and reverse carbamates as potent HCV NS3 protease inhibitors: Effective transposition of the P4 hydrogen bond donor” (Bioorg Med Chem Lett, 2018)",
  "key": {"[1]": {"assay": "Drug level in Sprague-Dawley rat liver at 15 mg/kg administered intraduodenally as single dose measured at 4 hrs by LC/MS/MS method", "type": "ADME, organism-based", "conditions": "read-out: Drug uptake", "outline": "(§1)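 Single intraduodenal dose of 15 mg/kg to rats, n = 2. Plasma and liver exposure measured over a 4 h period, with a 4 h endpoint.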"}, "[2]": {"assay": "AUC in Sprague-Dawley rat plasma at 15 mg/kg administered intraduodenally as single dose measured at 4 hrs by LC/MS/MS method", "type": "ADME, organism-based", "design": "dose 15 mg/kg, time < 4 hr, route intraduodenal", "outline": "as §1"}},
  "data": [
    {"molecule": "C=C[C@@H]1C[C@]1(NC(=O)[C@@H]1C[C@@H](Oc2cc(-c3ccccc3)nc3cc(OC)ccc23)CN1C(=O)[C@@H](NC(=O)OC(C)(C)C)C(C)(C)C)C(=O)NS(=O)(=O)C1CC1", "values": [
      {"measurement": "concentration at 4 h", "setting": "[1]", "result": 7850, "unit": "ng/g"},
      {"measurement": "AUC at 4 h", "setting": "[2]", "result": 61, "unit": "ng·h/mL"}
    ]},
    {"molecule": "C=C[C@@H]1C[C@]1(NC(=O)[C@@H]1C[C@@H](Oc2cc(-c3ccccc3)nc3cc(OC)ccc23)CN1C(=O)[C@H]([C@@H](C)CC)N(C)C(=O)NC1CCCC1)C(=O)NS(=O)(=O)C1CC1", "values": [
      {"measurement": "concentration at 4 h", "setting": "[1]", "result": 1240, "unit": "ng/g"}
    ]},
    {"molecule": "C=C[C@@H]1C[C@]1(NC(=O)[C@@H]1C[C@@H](Oc2cc(-c3ccccc3)nc3cc(OC)ccc23)CN1C(=O)[C@H]([C@@H](C)CC)N(C)C(=O)NC(C)(C)C)C(=O)NS(=O)(=O)C1CC1", "values": [
      {"measurement": "concentration at 4 h", "setting": "[1]", "result": 1780, "unit": "ng/g"},
      {"measurement": "AUC at 4 h", "setting": "[2]", "result": 16, "unit": "ng·h/mL"}
    ]},
    {"molecule": "C=C[C@@H]1C[C@]1(NC(=O)[C@@H]1C[C@@H](Oc2nccc3cc(OC)ccc23)CN1C(=O)[C@@H](NC(=O)N[C@H](C(=O)O)C(C)(C)C)C(C)(C)C)C(=O)NS(=O)(=O)C1CC1", "values": [
      {"measurement": "AUC at 4 h", "setting": "[2]", "result": 91, "unit": "ng·h/mL"}
    ]},
    {"molecule": "C=C[C@@H]1C[C@]1(NC(=O)[C@@H]1C[C@@H](Oc2cc(-c3ccccc3)nc3cc(OC)ccc23)CN1C(=O)[C@@H](OC(=O)NC(C)C)C(C)(C)C)C(=O)NS(=O)(=O)C1CC1", "values": [
      {"measurement": "concentration at 4 h", "setting": "[1]", "result": 430, "unit": "ng/g"}
    ]},
    {"molecule": "C=C[C@@H]1C[C@]1(NC(=O)[C@@H]1C[C@@H](Oc2nccc3cc(OC)ccc23)CN1C(=O)[C@@H](NC(=O)NC(C)(C)C)C(C)(C)C)C(=O)NS(=O)(=O)C1CC1", "values": [
      {"measurement": "concentration at 4 h", "setting": "[1]", "result": 1110, "unit": "ng/g"},
      {"measurement": "AUC at 4 h", "setting": "[2]", "result": 497, "unit": "ng·h/mL"}
    ]},
    {"molecule": "C=C[C@@H]1C[C@]1(NC(=O)[C@@H]1C[C@@H](Oc2nccc3cc(OC)ccc23)CN1C(=O)[C@@H](NC(=O)N[C@H](C(=O)OC(C)(C)C)C(C)(C)C)C(C)(C)C)C(=O)NS(=O)(=O)C1CC1", "values": [
      {"measurement": "concentration at 4 h", "setting": "[1]", "result": 4850, "unit": "ng/g"},
      {"measurement": "AUC at 4 h", "setting": "[2]", "result": 632, "unit": "ng·h/mL"}
    ]},
    {"molecule": "C=C[C@@H]1C[C@]1(NC(=O)[C@@H]1C[C@@H](Oc2cc(-c3ccccc3)nc3cc(OC)ccc23)CN1C(=O)[C@@H](NC(=O)N(C)C(C)(C)C)C(C)(C)C)C(=O)NS(=O)(=O)C1CC1", "values": [
      {"measurement": "concentration at 4 h", "setting": "[1]", "result": 2600, "unit": "ng/g"},
      {"measurement": "AUC at 4 h", "setting": "[2]", "result": 32, "unit": "ng·h/mL"}
    ]},
    {"molecule": "C=C[C@@H]1C[C@]1(NC(=O)[C@@H]1C[C@@H](Oc2cc(-c3ccccc3)nc3cc(OC)ccc23)CN1C(=O)[C@@H](NC(=O)NC(C)(C)C)C(C)(C)C)C(=O)NS(=O)(=O)C1CC1", "values": [
      {"measurement": "concentration at 4 h", "setting": "[1]", "result": 72, "unit": "ng/g"},
      {"measurement": "AUC at 4 h", "setting": "[2]", "result": 17, "unit": "ng·h/mL"}
    ]},
    {"molecule": "C=C[C@@H]1C[C@]1(NC(=O)[C@@H]1C[C@@H](Oc2cc(-c3ccccc3)nc3cc(OC)ccc23)CN1C(=O)[C@@H](OC(=O)NC1CCCC1)C(C)(C)C)C(=O)NS(=O)(=O)C1CC1", "values": [
      {"measurement": "concentration at 4 h", "setting": "[1]", "result": 3430, "unit": "ng/g"},
      {"measurement": "AUC at 4 h", "setting": "[2]", "result": 95, "unit": "ng·h/mL"}
    ]},
    {"molecule": "C=C[C@@H]1C[C@]1(NC(=O)[C@@H]1C[C@@H](Oc2nccc3cc(OC)ccc23)CN1C(=O)[C@@H](NC(=O)N[C@H](COC)C(C)(C)C)C(C)(C)C)C(=O)NS(=O)(=O)C1CC1", "values": [
      {"measurement": "concentration at 4 h", "setting": "[1]", "result": 838, "unit": "ng/g"},
      {"measurement": "AUC at 4 h", "setting": "[2]", "result": 3280, "unit": "ng·h/mL"}
    ]},
    {"molecule": "C=C[C@@H]1C[C@]1(NC(=O)[C@@H]1C[C@@H](Oc2cc(-c3ccccc3)nc3cc(OC)ccc23)CN1C(=O)[C@@H](OC(=O)NC(C)(C)C)C(C)(C)C)C(=O)NS(=O)(=O)C1CC1", "values": [
      {"measurement": "concentration at 4 h", "setting": "[1]", "result": 3770, "unit": "ng/g"},
      {"measurement": "AUC at 4 h", "setting": "[2]", "result": 82, "unit": "ng·h/mL"}
    ]},
    {"molecule": "C=C[C@@H]1C[C@]1(NC(=O)[C@@H]1C[C@@H](Oc2nccc3cc(OC)ccc23)CN1C(=O)[C@@H](NC(=O)N[C@H](C(=O)N1CCN(c2ncccn2)CC1)C(C)(C)C)C(C)(C)C)C(=O)NS(=O)(=O)C1CC1", "values": [
      {"measurement": "concentration at 4 h", "setting": "[1]", "result": 87, "unit": "ng/g"},
      {"measurement": "AUC at 4 h", "setting": "[2]", "result": 1630, "unit": "ng·h/mL"}
    ]},
    {"molecule": "C=C[C@@H]1C[C@]1(NC(=O)[C@@H]1C[C@@H](Oc2nccc3cc(OC)ccc23)CN1C(=O)[C@@H](NC(=O)OC(C)(C)C)C(C)(C)C)C(=O)NS(=O)(=O)C1CC1", "values": [
      {"measurement": "concentration at 4 h", "setting": "[1]", "result": 64700, "unit": "ng/g"},
      {"measurement": "AUC at 4 h", "setting": "[2]", "result": 7420, "unit": "ng·h/mL"}
    ]}
  ]
}
